From ChEMBL document CHEMBL3085702, “Synthesis and biological evaluation of 3-(trimethoxyphenyl)-2(3H)-thiazole thiones as combretastatin analogs” (Eur J Med Chem, 2013)
In brackets after ≈: the same amount, converted by molar mass. Activity calls are given as the source filed them. The rule behind the calls is not given here.

Legend:
MCF7 [1] = assay: Cytotoxicity against human MCF7 cells after 48 hrs by MTT assay; assay type: functional, cell-based; conditions: MCF7, 48 h
In short: (§1)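 Log-phase cells harvested by trypsinization, seeded 24 h, then exposed to a range of compound concentrations for 48 h; etoposide positive and DMSO negative controls, final DMSO below 2%. Cells kept at 37 °C, 5% CO2, humidified. MTT formazan absorbance read; % inhibition = (Abs control − Abs treated)/Abs control × 100; IC50 from concentration–response curves by regression.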

MDA-MB-231 = assay: Cytotoxicity against human MDA-MB-231 cells after 48 hrs by MTT assay; assay type: functional, cell-based; conditions: MDA-MB-231, 48 h; in short: as §1
T47D [2] = assay: Cytotoxicity against human T47D cells after 48 hrs by MTT assay; assay type: functional, cell-based; in short: as §1
MCF7 [3] = assay: Induction of apoptosis in human MCF7 cells assessed as viable cells at IC50 using annexin V-PE/7-AAD double staining by flow cytometry (reference value: 95%); assay type: functional
MCF7 [4] = assay: Induction of apoptosis in human MCF7 cells assessed as necrotic cells at IC50 using annexin V-PE/7-AAD double staining by flow cytometry (reference value: 0%); assay type: functional
MCF7 [5] = assay: Induction of apoptosis in human MCF7 cells assessed as early apoptotic cells at IC50 using annexin V-PE/7-AAD double staining by flow cytometry (reference value: 4.88%); assay type: functional
MCF7 [6] = assay: Induction of apoptosis in human MCF7 cells assessed as late apoptotic cells at IC50 using annexin V-PE/7-AAD double staining by flow cytometry (reference value: 0.12%); assay type: functional
T47D [7] = assay: Induction of apoptosis in human T47D cells at IC50 after 24 hrs by acridine orange/ethidium bromide staining test; assay type: functional, cell-based
MCF7 [8] = assay: Selectivity index, ratio of IC50 for human MRC5 cells to IC50 for human MCF7 cells; assay type: functional
In short: (§2)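 Ratio of IC50 in non-tumoral MRC-5 cells to IC50 in the cancer line, both from the 48 h MTT assay.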

MRC5 [9] = assay: Cytotoxicity against human MRC5 cells after 48 hrs by MTT assay; assay type: cell-based; conditions: MRC5, 48 h; in short: as §1
MRC5 [10] = assay: Selectivity index, ratio of IC50 for human MRC5 cells to IC50 for human T47D cells; assay type: functional; in short: as §2
MRC5 [11] = assay: Selectivity index, ratio of IC50 for human MRC5 cells to IC50 for human MDA-MB-231 cells; assay type: functional; in short: as §2
MCF7 [12] = assay: Induction of apoptosis in human MCF7 cells at IC50 after 24 hrs by acridine orange/ethidium bromide staining test; assay type: functional, cell-based
[13] = Inhibition of sheep brain tubulin polymerization assessed as reduction of microtubule assembly after 30 mins by UV-visible spectrophotometry
Ovis aries = species on record: Ovis aries; assay: Inhibition of sheep brain tubulin polymerization assessed as reduction of microtubule assembly

SMILES | IC50 (MCF7 [1]) | IC50 (MDA-MB-231) | IC50 (T47D [2]) | further results
COc1cc(-n2c(-c3ccc(F)cc3)csc2=S)cc(OC)c1OC | 38.5 µg/mL (≈ 102 µM) | 19.5 µg/mL (≈ 51.7 µM) | 38.9 µg/mL (≈ 103 µM) | –
COc1ccc(-n2c(-c3ccccc3)csc2=S)cc1OC | 17.6 µg/mL (≈ 53.4 µM) | 19.1 µg/mL (≈ 58 µM) | 33.1 µg/mL (≈ 100 µM) | –
COc1cc(-n2c(-c3ccc(O)cc3)csc2=S)cc(OC)c1OC | 35.1 µg/mL (≈ 93.5 µM) | 22.9 µg/mL (≈ 61 µM) | 26.4 µg/mL (≈ 70.3 µM) | –
COc1cc([C@@H]2c3cc4c(cc3[C@@H](O[C@@H]3O[C@@H]5CO[C@@H](C)O[C@H]5[C@H](O)[C@H]3O)[C@H]3COC(=O)[C@H]23)OCO4)cc(OC)c1O [ETOPOSIDE] | 9.4 µg/mL (≈ 16 µM) | 7.2 µg/mL (≈ 12.2 µM) | 8.2 µg/mL (≈ 13.9 µM) | Activity (MCF7 [3]): 83.39%; Activity (MCF7 [4]): 0%; Activity (MCF7 [5]): 16.6%; Activity (MCF7 [6]): 0.01%
COc1cc(-n2c(-c3ccc(C)cc3)csc2=S)cc(OC)c1OC | 19.7 µg/mL (≈ 52.7 µM) | 11.8 µg/mL (≈ 31.6 µM) | 16.3 µg/mL (≈ 43.6 µM) | Activity (T47D [7]): Active; Activity (MCF7 [3]): 33.24%; Ratio IC50 (MCF7 [8]): >5; IC50 (MRC5 [9]): > 100 µg/mL; Ratio IC50 (MRC5 [10]): >5; Activity (MCF7 [4]): 0.02%; Activity (MCF7 [5]): 66.47%; Ratio IC50 (MRC5 [11]): >5; Activity (MCF7 [12]): Active; Activity (MCF7 [6]): 0.26%; pIC50 [13]: 4.14; inhibition (Ovis aries): Dose-dependent effect
COc1cc(-n2c(-c3ccc(Cl)cc3Cl)csc2=S)cc(OC)c1OC | 23.6 µg/mL (≈ 55.1 µM) | 49 µg/mL (≈ 114 µM) | 43.4 µg/mL (≈ 101 µM) | –
COc1cc(-n2c(-c3ccc(Br)cc3)csc2=S)cc(OC)c1OC | > 100 µg/mL | 58 µg/mL (≈ 132 µM) | > 100 µg/mL | –
COc1ccc(-c2csc(=S)n2-c2cc(OC)c(OC)c(OC)c2)cc1 | > 100 µg/mL | 53.8 µg/mL (≈ 138 µM) | > 100 µg/mL | –
COc1cc(-n2c(-c3ccc(Cl)cc3)csc2=S)cc(OC)c1OC | > 100 µg/mL | > 100 µg/mL | > 100 µg/mL | –
COc1cc(-n2c(-c3ccc(-c4ccccc4)cc3)csc2=S)cc(OC)c1OC | 45.3 µg/mL (≈ 104 µM) | > 100 µg/mL | > 100 µg/mL | –
COc1ccc(C(=O)CSC(=S)Nc2cc(OC)c(OC)c(OC)c2)cc1 | 18.6 µg/mL (≈ 45.6 µM) | 16.4 µg/mL (≈ 40.2 µM) | 29.9 µg/mL (≈ 73.4 µM) | –
COc1cc(-n2c(-c3ccc(O)c(O)c3)csc2=S)cc(OC)c1OC | > 100 µg/mL | 29.8 µg/mL (≈ 76.1 µM) | 24.9 µg/mL (≈ 63.6 µM) | –
COc1ccc(-n2c(-c3ccccc3)csc2=S)cc1 | 88.5 µg/mL (≈ 296 µM) | 36.8 µg/mL (≈ 123 µM) | 23.2 µg/mL (≈ 77.5 µM) | –
COc1cc(N2C(=S)SCC2(O)c2ccc(Cl)cc2Cl)cc(OC)c1OC (racemic) | 9.6 µg/mL (≈ 21.5 µM) | 14.5 µg/mL (≈ 32.5 µM) | 16.9 µg/mL (≈ 37.9 µM) | Activity (T47D [7]): Active; Activity (MCF7 [3]): 48.32%; IC50 (MRC5 [9]): 47.3 µg/mL (≈ 106 µM); Activity (MCF7 [4]): 0%; Activity (MCF7 [5]): 51.67%; Activity (MCF7 [12]): Active; Activity (MCF7 [6]): 0.02%
COc1cc(N2C(=S)SCC2(O)c2ccc(Br)cc2)cc(OC)c1OC (racemic) | 16.5 µg/mL (≈ 36.2 µM) | 15.1 µg/mL (≈ 33.1 µM) | 16.3 µg/mL (≈ 35.7 µM) | –
COc1cc(-n2c(-c3ccccc3)csc2=S)cc(OC)c1OC | > 100 µg/mL | 52 µg/mL (≈ 145 µM) | 31.6 µg/mL (≈ 87.9 µM) | –
